Hits are enriched below; roughly 2.5% of the tested compounds scored in any of these assays.
A1 inh = inhibitors of the anti-apoptotic protein A1, read as caspase activation; MEF A1-2A-BIM cells, Caspase-Glo 3/7 luminescence, 3 h; percent of clofoctol response, vehicle zero; caspase activation, % (test concentration not listed); hit rate 0.066% among 330,000; AID 2462;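 active = over half of replicate activation scores above 10%, or exactly half above 10 with the replicate mean above 10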
MC4R ag barr = agonists of human melanocortin 4 receptor (MC4R) beta-arrestin; hit rate 0.98% among 360,000; U2OS MC4R beta-arrestin complementation, luminescence; percent of melanotan II response, DMSO zero; activation, % at 8.9 µM;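 active = activation above a per-plate cutoff, the mean activation of sample wells on that plate plus 3 SD, cut at about 8% in these data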
Exocytosis inh = blocks lytic granule exocytosis; TALL-104 LAMP-1 surface exposure, flow cytometry; cells stimulated with thapsigargin and PMA; inhibition, % at 10 µM; hit rate 0.66% among 360,000;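 active = inhibition above about 55%, limit read from the data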
NTR1 agonist = NTR1 (human) agonism; P30989; NTR1-U2OS beta-arrestin-GFP spot imaging, agonist mode; activation, % at 20 µM; hit rate 0.17% among 330,000;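 active = activation at or above 40% of the spot to cytoplasm intensity ratio, with at least 20 cells analyzed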;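 note: 0% = DMSO without peptide and 100% = 100 nM NTR1 peptide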
MC4R antag cAMP = antagonists of human melanocortin 4 receptor (MC4R) | hit rate 0.48% among 360,000 | MC4R-expressing cells, MTII-stimulated cAMP, LANCE TR-FRET | inhibition, % at 6.5 µM | P32245;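 active = inhibition above its plate's cutoff, the mean of tested wells on that plate plus 3 SD, cut at about 29% in these data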;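 note: 0% = Melanotan II alone and 100% = Melanotan II plus saturating MCL0020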
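system = U2OS cells with stable human MC4R expression | also added = Melanotan II challenge after compound preincubation | dosing = one concentration, 6.5 µM nominal | incubation = compound 30 min, challenge 1 h, detection 1 h | measured by = TR-FRET with Eu-cAMP and labeled anti-cAMP, 671 nm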
sPLA2-III inh = Inhibits HGIII-sPLA2 liposome hydrolysis, primary screen; QFRET BODIPY PC-A2 liposome hydrolysis, fluorescence; hit rate 0.56% among 370,000; inhibition, % at 12.2 µM; Q9NZ20;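 active = inhibition above mean plus 3 SD of compounds lying within the high and low control bounds, cut at about 19% in these data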;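 note: 0% = median of test compound wells and 100% = no enzyme DMSO wells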
Target sequence (Q9NZ20 whole entry, looked up): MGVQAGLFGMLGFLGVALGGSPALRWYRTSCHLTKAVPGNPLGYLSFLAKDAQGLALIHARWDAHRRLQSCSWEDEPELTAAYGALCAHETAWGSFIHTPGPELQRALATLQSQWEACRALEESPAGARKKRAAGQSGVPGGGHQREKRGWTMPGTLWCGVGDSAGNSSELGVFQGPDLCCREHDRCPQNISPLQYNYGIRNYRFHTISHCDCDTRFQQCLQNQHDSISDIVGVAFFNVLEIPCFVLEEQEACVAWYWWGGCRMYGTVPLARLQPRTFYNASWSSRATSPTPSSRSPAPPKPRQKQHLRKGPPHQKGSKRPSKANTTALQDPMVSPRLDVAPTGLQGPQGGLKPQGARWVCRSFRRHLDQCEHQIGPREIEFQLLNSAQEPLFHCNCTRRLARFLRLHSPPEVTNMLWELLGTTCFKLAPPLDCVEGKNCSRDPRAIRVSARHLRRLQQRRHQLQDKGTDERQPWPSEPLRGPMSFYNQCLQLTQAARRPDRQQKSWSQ
U2OS cAMP counter = nonselective cAMP signaling inhibitor, MC4R antagonist counter-screen | hit rate 26% among 1,600 | inhibition, % at 6.5 µM | shares compounds with MC4R antag cAMP | parental U2OS, forskolin cAMP, LANCE TR-FRET;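 active = mean inhibition over triplicates above the low-control well mean plus 3 SD, set per campaign, cut at about 13% in these data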;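 note: signal is single emission at 671 nm which falls as cellular cAMP rises; 0% = forskolin-stimulated wells and 100% = buffer without forskolin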
MC4R antag conf = human MC4R cAMP antagonism confirmation. shares compounds with MC4R antag cAMP. MC4R-expressing cells, MTII-stimulated cAMP, TR-FRET. inhibition, % at 6.5 µM. hit rate 27% among 1,600; in the data active = inhibition above about 29%;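 note: 0% = agonist stimulated wells alone and 100% = agonist stimulated wells plus saturating reference antagonist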
Starred values were filed as active, the others as inactive; nt = not tested or not shown.

SMILES	A1 inh	MC4R ag barr	Exocytosis inh	NTR1 agonist	MC4R antag cAMP	sPLA2-III inh	U2OS cAMP counter	MC4R antag conf
C/C(=C/c1[nH]c(N)[n+](CC2CC2)c1Cc1ccccc1)Cn1[nH]c(=O)n(-c2ccccc2)c1=O	nt	nt	nt	nt	nt	1	nt	nt
CCC(=O)N(CC(=O)Nc1sc(C)c(C)c1C(N)=O)C1CCCC1	1	-1	0	1	29*	12	-3	-17
Cc1cc(C)c(/C=N/n2c(C)cc(C)c(C#N)c2=O)c(C)c1	-1	0	7	2	29*	-6	-1	-8
COc1cccc(OCCNc2cc(N3CCCCC3)ccc2[N+](=O)[O-])c1	0	-2	5	-1	1	5	nt	nt
O=C(CNS(=O)(=O)c1ccc2ccccc2c1)OCc1nnc(-c2ccccc2)o1	0	2	-3	2	35*	-15	17*	35*
Nc1ccccc1C#Cc1ccc([N+](=O)[O-])cc1	-2	-1	-2	2	5	6	nt	nt
Oc1ccc(-c2n[nH]c(C(F)(F)F)c2-c2ccccc2)c(O)c1	0	3	3	5	30*	-36	4	-3
COC(=O)c1ccc2c(=O)n(Cc3ccco3)c(SCC(=O)Nc3ccccc3Cl)nc2c1	-1	0	2	8	29*	-6	-3	-5
COc1ccc(C(=O)OCC(=O)NC(C)CCc2ccccc2)cc1 (stereo not given)	0	1	1	0	7	1	nt	nt
Cc1c(C(=O)OCC(=O)Nc2ccc(S(N)(=O)=O)cc2)oc2c1ccc1ccccc12	2	2	-8	0	35*	-4	2	-5
COC(=O)C1CCN(C(=O)c2cc3c(=O)n4cccc(C)c4nc3n2Cc2ccccc2)CC1	0	0	2	1	30*	3	-3	-2
Cc1ccc(S(=O)(=O)NCC(=O)OCc2nnc(-c3ccccc3)o2)cc1C	0	-3	6	2	29*	-2	20*	41*
COc1cc(C=Nn2c(-c3cc(C)[nH]n3)n[nH]c2=S)cc(Br)c1O	nt	nt	nt	nt	nt	5	nt	nt
FC(F)(F)c1cccc(N2CCN(C3=Nc4ccccc4Sc4ccccc43)CC2)c1	nt	nt	nt	nt	nt	6	nt	nt
Cc1cccc(Cc2nc3ccccc3[nH]2)c1	nt	-2	-4	nt	-6	3	nt	nt
O=C(Nc1ccc2c(c1)Cc1ccccc1-2)NC1CCCCN(Cc2ccc(Cl)cc2)C1=O (stereo not given)	nt	nt	nt	nt	nt	13	nt	nt
COc1ccc(-c2cc3ccccc3n2CC(O)CN2CCCCC2)cc1 (stereo not given)	0	-3	6	-1	2	-10	nt	nt
C[C@H]1COc2cc(N3CCCC3)ccc2S(=O)(=O)N1C	nt	nt	nt	nt	nt	-1	nt	nt
COc1ccc(-c2cc(C(=O)N(C)CC(=O)Nc3cccc(F)c3)c3ccccc3n2)cc1OC	nt	-1	14	nt	30*	-35	1	1
COc1ccccc1CN(C)C(=O)c1ccc(COc2ccccc2)cc1	0	1	29	0	31*	-14	5	-2
CC(C)(CNC(=O)c1ccc([N+](=O)[O-])c(Cl)c1)CNC(=O)c1ccc([N+](=O)[O-])c(Cl)c1	1	-2	9	24	31*	-19	9	44*
Cc1ccc(NC(=O)COC(=O)c2ccc3c(c2)OCCO3)cc1	1	-3	4	0	18	-2	nt	nt
CCOc1ccc(NC(=O)CNC(=O)c2nn(-c3ccc(OC)c(OC)c3)c(=O)c3ccccc23)cc1	0	1	-2	-2	38*	6	13	19
CC(C)(C)c1ccc(-c2nnc(SCC(=O)Nc3ccccc3-c3ccccc3)n2Cc2ccco2)cc1	nt	nt	nt	nt	nt	-7	nt	nt
O=C1CN(C(=O)Cn2ncc(Cl)c(Cl)c2=O)c2ccccc2N1	nt	2	2	nt	44*	-2	20*	30*
SMILES	A1 inh	MC4R ag barr	Exocytosis inh	NTR1 agonist	MC4R antag cAMP	sPLA2-III inh	U2OS cAMP counter	MC4R antag conf
CCC(C)(C)NC(=O)CN(Cc1ccc2c(c1)OCO2)C(=O)CCC(=O)Nc1cc(C)ccn1	0	2	24	1	30*	-3	-2	-5
O=C(NCc1ccccn1)c1[nH]c(C(F)(F)F)nc1-c1ccccc1	nt	nt	0	nt	nt	4	nt	nt
C[C@H]1[C@H](N(Cc2cccs2)Cc2cccs2)CC[C@@]23CCCN2C(=O)CCC[C@@H]13	nt	nt	nt	nt	nt	-2	nt	nt
CC(c1ccccc1)n1c(SCC(=O)N2CC(=O)Nc3ccccc32)nc2ccccc2c1=O (stereo not given)	0	-1	18	5	33*	-5	0	18
CN(CC(=O)Nc1ccccc1Br)C(=O)CN(C)C1CCCCC1	0	-1	24	0	8	-10	nt	nt
N=c1c2c(-c3ccccc3)c(-c3ccccc3)n(CCc3ccccc3)c2ncn1CCO	nt	nt	nt	nt	nt	-6	nt	nt
O=C1C=CC(=O)N1CCCCCCCCCCN1C(=O)C=CC1=O	nt	-4	13	nt	78*	-6	20*	49*
CC1CCN(c2nc(Cl)nc(Nc3ccc([N+](=O)[O-])cc3)n2)CC1	0	-3	3	6	32*	3	6	36*
CS(=O)(=O)N1CCN(c2ccc(NC(=S)NC(=O)c3ccccc3[N+](=O)[O-])cc2)CC1	0	-3	-5	2	4	6	nt	nt
COc1ccc(CC(N)c2csc(Nc3cc(Oc4ccccc4)ncn3)n2)cc1 (stereo not given)	nt	4	25	nt	3	10	nt	nt
COc1ccc(CNC(=O)[C@H](Cc2c[nH]c3ccccc23)NC(=O)[C@@H]2Cc3ccccc3CN2)cc1	1	-1	-10	1	31*	-5	-2	11
COc1ccccc1-c1cc(SC)c(C#N)c(=O)o1	0	-2	17	2	50*	-6	23*	38*
CCNC(=S)N1CCN(S(=O)(=O)c2ccc(C)cc2)CC1	-1	0	-3	1	5	11	nt	nt
Cc1cc(C)nc(NS(=O)(=O)c2ccc(NC(=O)C3COc4ccccc4O3)cc2)n1 (stereo not given)	1	-1	-2	2	29*	-8	2	3
O=C1CC[C@@H](O)CCN1CC[C@H](Sc1ccc(Br)cc1)c1ccccc1	-1	-2	-3	3	10	-4	nt	nt
COc1ccc(C2CC(c3ccc4ccccc4c3)=NN2C(=O)COC(=O)C2CCC(=O)N2)cc1 (stereo not given)	-3	-1	-2	3	0	-19	nt	nt
O=C(CN1CCOCC1)c1c[nH]c2ccccc12	0	-2	-1	0	3	-4	nt	nt
